According to ChEMBL document CHEMBL1811838, “Antimalarial activity of natural and synthetic prodiginines” (J Med Chem, 2011):
pIC50: −log10 of the molar value.

Columns and labels:
Plasmodium falciparum [1] = assay: Antimalarial activity Plasmodium falciparum D6 after 72 hrs by SYBR Green I based fluorescence assay; format: functional, organism-based; details: D6, 72 h
Summary of the method: (§1)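 P. falciparum (D6 pansensitive; Dd2 MDR) cultured under standard conditions and grown 72 h with varying compound concentrations, chloroquine positive control or no drug, each condition in quadruplicate. Growth measured by SYBR Green I fluorescence with minor modifications; IC50 = concentration inhibiting growth by 50%.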

[2] = Toxicity in C57BL/6J mouse splenic lymphocytes after 72 hrs by Alamar blue Assay; format: cell-based; details: splenic lymphocyte
Summary of the method: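 Splenic lymphocytes from C57BL/6J mice washed, then stimulated with 1 μg/mL concanavalin A in RPMI/10% FBS with 50 μM β-mercaptoethanol. Seeded at 2 × 10^5 cells/well with serially diluted compound for 72 h at 37 °C, 5% CO2. Resazurin added (final 10 μM) for another 24 h; fluorescence read at ex 560/em 590 nm.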

Plasmodium falciparum [3] = assay: Antimalarial activity multidrug-resistant Plasmodium falciparum Dd2 after 72 hrs by SYBR Green I based fluorescence assay; format: functional, organism-based; details: Dd2, 72 h; summary of the method: as §1
Mus musculus [4] = assay: Toxicity in Plasmodium yoelii infected CF-1 mouse assessed as weight loss at 5 mg/kg, po qd for 3 days relative to control; format: organism-based; design: dose 5 mg/kg, route oral; details: in vivo, 72 h
Summary of the method: (§2)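 Female outbred CF-1 mice were infected i.v. via the tail vein with 5 × 10^5 P. yoelii Kenya-infected erythrocytes, in groups of five. Compound or vehicle alone was given by gavage in caprylic/capric triglyceride once daily for 3 days, starting 24 h post-infection. One day after the last dose, Giemsa-stained thin smears were scored by microscopy for % parasitemia versus untreated controls. Group mean weight was recorded as day 3 versus day 0.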

Plasmodium yoelii [5] = assay: Antimalarial activity Plasmodium yoelii infected in CF-1 mouse assessed as reduction of parasitemia at 25 mg/kg, po qd for 3 days administered 24 hrs after infection measured after 24 hrs last dose relative to control; format: functional; design: scale not given: the % may be the effect or the level left
Summary of the method: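 Female outbred CF-1 mice infected iv (tail vein) with 5 × 10^5 P. yoelii Kenya-infected erythrocytes. Groups of five given compound or vehicle alone by gavage in caprylic/capric triglyceride once daily for 3 days starting 24 h post-infection. One day after last dose, Giemsa-stained thin smears scored microscopically for % infected erythrocytes vs untreated controls. Group mean weight day 3 vs day 0. Smear-negative mice followed; parasite-free at 28 days counted cured.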

Plasmodium yoelii [6] = assay: Antimalarial activity Plasmodium yoelii infected in CF-1 mouse assessed as reduction of parasitemia at 5 mg/kg, po qd for 3 days administered 24 hrs after infection measured after 24 hrs last dose relative to control; format: functional; design: scale not given: the % may be the effect or the level left; summary of the method: as §2
Mus musculus [7] = assay: Toxicity in Plasmodium yoelii infected CF-1 mouse assessed as weight loss at 25 mg/kg, po qd for 3 days relative to control; format: organism-based; design: dose 25 mg/kg, route oral; details: in vivo, 72 h; summary of the method: as §2

| Structure (SMILES) | pIC50 (Plasmodium falciparum [1]) | pIC50 [2] | pIC50 (Plasmodium falciparum [3]) | Activity (Mus musculus [4]) [%] | Activity (Plasmodium yoelii [5]) [%] | Activity (Plasmodium yoelii [6]) [%] | Activity (Mus musculus [7]) [%] |
| --- | --- | --- | --- | --- | --- | --- | --- |
| COC1=CC(c2ccc[nH]2)=N/C1=C\c1[nH]c(CCC2CCCCC2)cc1CCC1CCCCC1 | 8.28 | > 6.90 | 8.46 |  |  |  |  |
| COC(=O)CCCc1cc[nH]c1/C=C1\N=C(c2ccc[nH]2)C=C1OC | 5.35 |  |  |  |  |  |  |
| CCc1cc(Cc2ccc(Cl)cc2)c(/C=C2\N=C(c3ccc[nH]3)C=C2OC)[nH]1 |  | > 6.90 | 8.21 |  |  |  |  |
| COC1=CC(c2ccc[nH]2)=N/C1=C\c1[nH]c(Cc2ccc(Cl)cc2)cc1Cc1ccc(Cl)cc1 | 8.21 | > 6.90 | 8.32 | 107.5 | 100 | 92 | 102.5 |
| CCCCCCc1cc[nH]c1/C=C1\N=C(c2ccc[nH]2)C=C1OC | 7.55 | > 6.90 | 8.15 |  |  |  |  |
| CCCCCCCCCCc1cc[nH]c1/C=C1\N=C(c2ccc[nH]2)C=C1OC | 8.10 | > 6.90 | 8.00 |  |  |  |  |
| CCCCCCc1cc(CCC)c(/C=C2\N=C(c3ccc[nH]3)C=C2OC)[nH]1 | 8.35 | > 6.90 | 8.40 |  |  |  |  |
| COC1=CC(c2ccc[nH]2)=N/C1=C\c1[nH]c(Cc2ccc(Cl)cc2)cc1CCC1CCCCC1 | 8.41 | 6.00 | 8.54 |  |  |  |  |
| CCCCc1cc[nH]c1/C=C1\N=C(c2ccc[nH]2)C=C1OC | 7.10 | > 6.90 | 7.74 |  |  |  |  |
| CCCCCCCCc1cc(CCCCCC)[nH]c1/C=C1\N=C(c2ccc[nH]2)C=C1OC | 8.31 | > 6.90 | 8.70 |  |  |  |  |
| COC1=CC(c2ccc[nH]2)=N/C1=C\c1[nH]c(Cc2cccc(F)c2)cc1Cc1cccc(F)c1 | 8.29 | > 6.90 | 8.17 |  |  |  |  |
| CCCCCCCCc1cc(CCCCCCCC)c(/C=C2\N=C(c3ccc[nH]3)C=C2OC)[nH]1 | 7.04 | 4.51 | 6.89 |  |  |  |  |
| CCCCCCCCc1cc(Cc2ccc(F)cc2)c(/C=C2\N=C(c3ccc[nH]3)C=C2OC)[nH]1 | 8.89 | > 6.90 | 8.92 |  |  |  |  |
| CCCCCCCCCCCc1ccc(/C=C2\N=C(c3cccs3)C=C2OC)[nH]1 | 5.23 | 5.67 | 5.11 |  |  |  |  |
| COC1=CC(c2ccc[nH]2)=N/C1=C\c1[nH]c(Cc2ccc(F)cc2)cc1Cc1ccc(Cl)cc1 |  | > 6.90 | 8.21 |  |  |  |  |
| COC1=CC(c2ccc[nH]2)=N/C1=C\c1[nH]ccc1Cc1ccc2ccccc2c1 | 7.25 |  |  |  |  |  |  |
| CCCCCCCCCCCCCCCCc1ccc(/C=C2\N=C(c3ccc[nH]3)C=C2OC)[nH]1 | 6.52 | > 6.90 | 6.40 |  |  |  |  |
| CCCCC1CCCCCCc2cc1c(/C=C1\N=C(c3ccc[nH]3)C=C1OC)[nH]2 (stereo not drawn) [STREPTORUBIN B] | 8.11 |  |  |  |  |  |  |
| COC1=CC(c2ccc[nH]2)=N/C1=C\c1[nH]ccc1Cc1ccc(Br)cc1 | 7.05 | > 6.90 | 6.97 |  |  |  |  |
| COC1=CC(c2ccc[nH]2)=N/C1=C\c1[nH]c(Cc2ccc(F)cc2)cc1Cc1ccc(F)cc1 | 8.25 | > 6.90 | 8.24 |  |  |  |  |
| CCCCCCCCCCCc1ccc(/C=C2\N=C(c3ccco3)C=C2OC)[nH]1 | 5.53 | 6.01 | 5.42 |  |  |  |  |
| CCCc1ccc(/C=C2\N=C(c3ccc[nH]3)C=C2OC)[nH]1 | 5.64 |  |  |  |  |  |  |
| CCCCCCCCCCCC1=N/C(=C\c2[nH]c(-c3ccccc3)cc2OC)C=C1 | 4.98 | 5.45 | 4.80 |  |  |  |  |
| CCCCCCCCc1ccc(/C=C2\N=C(c3ccc[nH]3)C=C2OC)[nH]1 | 7.10 | > 6.90 | 6.89 |  |  |  |  |
| CCCCCCCCCCCC1=N/C(=C\c2[nH]c(-c3cc4ccccc4[nH]3)cc2OC)C=C1 | 5.39 | 5.47 | 5.21 |  |  |  |  |
| CCCCCCCCc1cc(CCCCCCC)[nH]c1/C=C1\N=C(c2ccc[nH]2)C=C1OC | 8.21 | 5.41 | 8.54 |  |  |  |  |
| COC1=CC(c2ccc[nH]2)=N/C1=C\c1[nH]c(Cc2c(F)cccc2F)cc1Cc1c(F)cccc1F | 7.83 | > 6.90 | 7.74 |  |  |  |  |
| CCCCCCCCc1cc(Cc2ccc(Br)cc2)c(/C=C2\N=C(c3ccc[nH]3)C=C2OC)[nH]1 | 8.40 | > 6.90 | 8.54 |  |  |  |  |
